An excerpt weighted towards active compounds, which were near 2.1% of everything screened.
PDI inh: PDI (human) enzyme inhibition; PDI insulin aggregation turbidity, A650, 90 min; inhibition, % at 10 µM; P07237; 0.052% of 350,000 active;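 active = mean inhibition across replicates of 30% or more, whatever share of single replicates reach that level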
Target sequence (P07237 whole entry, looked up): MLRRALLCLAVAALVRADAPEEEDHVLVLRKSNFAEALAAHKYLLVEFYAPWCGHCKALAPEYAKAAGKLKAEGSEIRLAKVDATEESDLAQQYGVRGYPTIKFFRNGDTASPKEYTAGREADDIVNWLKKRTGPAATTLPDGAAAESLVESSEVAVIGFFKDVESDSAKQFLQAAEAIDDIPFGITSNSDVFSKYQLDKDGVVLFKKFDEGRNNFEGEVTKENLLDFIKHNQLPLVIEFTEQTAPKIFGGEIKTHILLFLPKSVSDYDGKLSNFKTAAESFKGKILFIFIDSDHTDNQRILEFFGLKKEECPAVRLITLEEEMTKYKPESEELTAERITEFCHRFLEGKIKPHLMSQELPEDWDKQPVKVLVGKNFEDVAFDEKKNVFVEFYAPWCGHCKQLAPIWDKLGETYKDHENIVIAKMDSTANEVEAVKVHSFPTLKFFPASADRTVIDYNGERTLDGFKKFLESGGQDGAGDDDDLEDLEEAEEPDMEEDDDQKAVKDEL
FN deposition inh: fibronectin deposition inhibition. AH1F fibroblasts, Alexa488-fibronectin deposition fluorescence, overnight. inhibition, % at 12.6 µM. 0.086% of 350,000 active. AID 743247;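 active = mean inhibition across replicates of 30% or more, regardless of how many single replicates reach that level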;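 also: positive control wells lacked labelled fibronectin entirely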
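Material: AH1F fibroblast monolayer depositing Alexa488-labelled fibronectin into matrix / Amount: 10000 AH1F cells per well / Signal: fluorescence 485/525 nm / Medium: DMEM, 2% serum / Compound: single dose, pinned / Incubation: 1 h cell adhesion before compound, then overnight fibronectin incubation / Reagent: Alexa488-FN, 24 nM final / Read-out: inhibition of fibronectin deposition signal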
AF4-AF9 inh: MLL-AF4/AF9 protein interaction inhibition. AID 651704. AlphaScreen, biotin-AF4 peptide binding to FLAG-AF9. 0.47% of 350,000 active. inhibition, % at 10 µM;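 active = every replicate reaching a set inhibition limit, whatever the replicate mean, cut at about 25% in these data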;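 also: 0% = plate neutral control median and 100% = total signal loss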
FGF22 binding: shifts melting point of recombinant human FGF22; Q9HCT0; recombinant FGF22 thermal shift, SYPRO orange fluorescence; percent of sucrose octasulfate shift, DMSO zero; activity (Tm shift, normalised), % at 9.99 µM; 1.5% of 340,000 active; AID 651658;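 active = mean Tm shift, scaled 0 neutral to 100 positive control, at about 1.3% or above, every replicate too, limit read from the data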
Target sequence (Q9HCT0 whole entry, looked up): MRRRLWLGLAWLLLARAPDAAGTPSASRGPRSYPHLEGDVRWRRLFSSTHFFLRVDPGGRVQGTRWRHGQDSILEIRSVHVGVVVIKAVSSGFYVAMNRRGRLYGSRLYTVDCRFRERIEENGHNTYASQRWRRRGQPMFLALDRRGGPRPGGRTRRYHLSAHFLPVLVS
ERp5 block: ERp5 (human) disulfide isomerase inhibition; Q15084; ERp5 insulin aggregation, absorbance 650 nm, 90 min; inhibition, % at 9.99 µM; 0.05% of 350,000 active; AID 651711;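 active = mean replicate inhibition above about 25%, with every replicate also reaching it, limit read from the data, passing the limit was not always enough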
ARNT-TACC3 inh: disrupts binding between human ARNT and TACC3. Q9Y6A5. AlphaScreen His-ARNT PAS-B/GST-TACC3 binding, luminescence; TACC3 fragment carries E629A point mutation. inhibition, % at 9.99 µM. 0.66% of 390,000 active;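 active = mean inhibition of replicates at least 50% and at least half of replicates each reaching 50%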;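 also: 0% = complete ARNT plus TACC3 wells and 100% = ARNT alone without TACC3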
An asterisk follows results filed as active; · = not tested or not shown; ! = a repeat was not active.

SMILES | PDI inh | FN deposition inh | AF4-AF9 inh | FGF22 binding | ERp5 block | ARNT-TACC3 inh
COCC(=O)N(C)C[C@H]1Oc2cc(C#CC(C)(C)O)ccc2S(=O)(=O)N([C@@H](C)CO)C[C@H]1C | · | · | -6.7 | 0.0 | 68.2* | -7.3
C[C@@H]1CCCCO[C@@H](CN(C)CC2CCCCC2)[C@@H](C)CN([C@@H](C)CO)C(=O)c2cc(N(C)C)ccc2O1 | · | · | 20.0 | -0.6 | -0.8 | 3.7
O=C(CSc1ncnc2sccc12)Nc1ccccc1 | -3.3 | -1.6 | -0.4 | 43.3* | -7.5 | -6.1
COc1cc2c(c(OC3OC(CO)C(O)C(O)C3O)c1)C(=O)CC(c1ccc(O)cc1)O2 (centres undefined) | · | · | -0.1 | -0.2 | 3.6 | ·
COc1cccc(CNC[C@H]2O[C@@H](n3cnc(C(N)=O)n3)[C@H](O)[C@@H]2O)c1OCc1ccc(F)cc1Cl | -1.7 | -1.7 | 1.6 | -0.3 | -3.3 | -4.5
CC(C)C#Cc1cnc2c(c1)C(=O)N([C@H](C)CO)C[C@H](C)[C@@H](CN(C)C(=O)c1cnccn1)O2 | · | -4.2 | -6.0 | 0.7 | 2.4 | -9.8
COc1cc(CN2C[C@@H]3N[C@H](C2)C3c2ccc(-c3ccccc3C)cc2)cc(OC)c1 (some centres undefined) | · | 13.1 | 26.8*! | · | -5.0 | ·
C[C@H](CO)N1C[C@H](C)[C@@H](CN(C)C(=O)CCC(F)(F)F)OCCCC[C@H](C)Oc2ccc(NC(=O)CCCN(C)C)cc2C1=O | · | -1.4 | · | -0.1 | · | 24.9*
O=C(COc1cccc2c1CCN(Cc1ccccc1)C2=O)N1CCCCC1 | -8.1 | · | -2.0 | 43.3* | 4.6 | -7.4
COc1cc(CNCc2cccs2)ccc1OCc1ccccc1 | 3.4 | · | 13.9 | 0.2 | -4.7 | 2.9
CCCCN1C(=O)C(CC(=O)NCCCN(C)C)CC(C(=O)N(CC)CC)=C1C (centres undefined) | 5.8 | 0.7 | -0.6 | 43.4* | -3.4 | ·
CC(=O)Nc1ccc(S(=O)(=O)N2CCCC2C(=O)Nc2ccc3c(c2)OCCO3)cc1 (centres undefined) | -0.5 | -14.8 | -2.0 | 43.9* | -4.5 | 2.6
Cc1nc(-c2ccc(C(=O)Nc3ccc(F)cc3)cc2)cs1 | -4.7 | -0.7 | -3.5 | 43.2* | -1.9 | 27.9
COc1ccccc1COC(=O)CN1C(=O)NC2(CCCCC2C)C1=O (centres undefined) | -0.3 | -6.9 | -1.5 | 43.0* | -4.2 | -2.9
O=C(NCCCO)c1ccc2nc(-c3ccco3)c(-c3ccco3)nc2c1 | 5.9 | -2.6 | -8.0 | 43.0* | -4.4 | 46.7*
C[C@@H]1CCCCO[C@@H](CN(C)C(=O)C2CCCCC2)[C@H](C)CN([C@@H](C)CO)C(=O)c2cc(NS(=O)(=O)c3cn(C)cn3)ccc2O1 | · | · | -0.4 | 0.0 | -1.5 | -15.9
COc1ccc(Cl)cc1C(=O)Nc1cc(=O)n(C)c(=O)n1C | 20.2 | 3.2 | 49.0* | 0.3 | 3.8 | -10.5
CO[C@@H]1CN(C)C(=O)c2cc(NC(C)=O)ccc2OC[C@H](C)N(Cc2cccc(F)c2)C[C@H]1C | · | 13.0 | 3.4 | · | 2.6 | 9.8
COc1ccc2c3c(n(C)c2c1)[C@@H](CO)N(C(=O)Nc1ccc(F)cc1)CC31CCN(S(=O)(=O)c2cccc(F)c2)CC1 | · | · | -0.7 | 0.0 | -8.5 | ·
O=C(O)CC(NC(=O)C12CC3CC(CC(C3)C1)C2)c1ccc(F)cc1 (centres undefined) | 10.7 | -0.3 | 3.3 | 0.2 | -1.4 | -4.7
O=C(O)c1cccc(NC(=S)N/N=C/c2ccccn2)c1 | -0.3 | 0.9 | -3.5 | -0.1 | 4.6 | 66.4*
C[C@H]1CN([C@@H](C)CO)C(=O)c2cc(NC(=O)CCCN(C)C)ccc2O[C@H]1CN(C)C(=O)Nc1ccc2c(c1)OCO2 | · | 3.9 | -0.6 | 0.1 | 2.3 | -5.2
CN(C(=O)Nc1ccccc1)C1CCCCC1 | 23.2 | -4.5 | 1.5 | 0.0 | 6.4 | -2.7
COc1ccc(NC(=O)N(C)C[C@@H]2Oc3ccc(NC(=O)Nc4ccc(F)cc4)cc3C(=O)N([C@H](C)CO)C[C@H]2C)cc1 | · | · | 0.3 | -0.1 | -0.9 | -6.8
C[C@H]1CN([C@@H](C)CO)C(=O)c2cccc(NC(=O)c3nc4ccccc4s3)c2O[C@H]1CN(C)Cc1ccc(Oc2ccccc2)cc1 | · | · | -13.4 | -0.2 | 4.0 | ·
SMILES | PDI inh | FN deposition inh | AF4-AF9 inh | FGF22 binding | ERp5 block | ARNT-TACC3 inh
CCN(CC)CCCN(C(=O)c1ccco1)c1nc(-c2ccc(C)cc2)cs1 | 8.4 | 2.3 | 16.5 | -0.1 | 0.5 | 7.4
O=C(/C=C/c1ccc(Br)cc1)NC(=S)N1CCOCC1 | -0.5 | 3.0 | 0.5 | 43.8* | 3.6 | 3.0
COc1cccc(CNC(=O)C[C@@H]2C=C[C@@H](NC(=O)C3CC3)[C@@H](CO)O2)c1 | · | -6.5 | 0.1 | -0.1 | 0.0 | 5.4
O=C(C[C@@H]1C=C[C@H](NC(=O)c2ccccc2)[C@H](CO)O1)NCCc1ccncc1 | · | 3.5 | -2.0 | 0.7 | 0.5 | -19.3
COc1ccc(N2CC(C(=O)N/N=C/c3c[nH]c4ccccc34)CC2=O)cc1 (centres undefined) | 22.3 | 5.2 | 2.0 | 43.6* | 0.3 | ·
Cc1csc(SCC(=O)Nc2ccccc2[N+](=O)[O-])n1 | -1.9 | -5.8 | 0.1 | 43.6* | -3.6 | -3.3
C[C@]12CCC(=O)N1CCc1c2[nH]c2ccccc12 | · | · | 1.2 | -0.1 | -5.6 | -7.8
COc1ccccc1NC(=O)N[C@H]1CC[C@@H](CC(=O)N2CCC(Cc3ccccc3)CC2)O[C@H]1CO | · | 2.0 | 1.1 | -0.1 | 5.7 | 4.8
CCCNC(=S)Nc1ccc2nc(-c3ccccn3)c(-c3ccccn3)nc2c1 | -3.7 | 5.2 | · | · | · | 56.6*
CC1(C)S[C@@H]2[C@H](NC(=O)Cc3ccccc3)C(=O)N2[C@H]1C(=O)O | 0.4 | -8.4 | 4.3 | 0.1 | 0.5 | -7.9
COc1ccc(CNC(=O)/C(C)=C\C(=O)O)cc1 | 1.8 | 2.8 | -1.6 | 43.4* | -1.0 | ·
OCCNC(=S)Nc1cc(Cl)cc(Cl)c1 | 0.6 | -3.9 | -3.2 | 0.1 | 1.0 | -1.0
Cc1ccc(/C=N/NC(=O)c2c(-c3ccccc3)noc2C)c(O)c1 | -11.7 | 6.1 | 7.5 | -0.1 | 1.6 | 46.8*
COc1ccc(C(=O)NCCNc2ccc([N+](=O)[O-])cc2)cc1 | 0.0 | -6.0 | 4.8 | 67.2* | 0.5 | -2.2
Cn1cc(/C=N/n2cnc3scc(-c4ccccc4)c3c2=O)c2ccccc21 | 4.5 | -3.2 | · | · | · | 7.3
Cc1ccc(NC(=O)CC2Nc3ccccc3NC2=O)cc1Cl (centres undefined) | -4.2 | · | · | · | · | -5.9
COc1ccc(N2CCN(CCCNC(=O)c3cc4sccc4n3C)CC2)cc1 | -9.8 | · | 28.5* | 0.1 | -1.2 | 32.1
NNC(=O)c1cc(-c2ccc(O)cc2)nc2ccc(Br)cc12 | 40.4* | -0.9 | 0.2 | -0.1 | 9.8 | 8.6
CN(c1ccc(-c2csc(NC(=O)CCCc3nc4ccccc4c(=O)[nH]3)n2)cc1)S(C)(=O)=O | 0.5 | -0.3 | 1.8 | 44.0* | -4.5 | ·
NC(=O)c1cc(C(=O)c2ccc(Cl)cc2Cl)c[nH]1 | -1.4 | 2.1 | -10.1 | 43.9* | -0.2 | -0.5
Cc1ccc(NC(=O)CSc2nc3[nH]ncc3c(=O)[nH]2)cc1 | 9.2 | 2.3 | -0.3 | 43.6* | -5.2 | 1.8

Compound activity from PubChem BioAssay.
